Measured values published in ChEMBL document CHEMBL4000155, “Synthesis and Antileukemic Activities of Piperlongumine and HDAC Inhibitor Hybrids against Acute Myeloid Leukemia Cells” (J Med Chem, 2016).
Calls of active or inactive are those of the source. The calls are words filed in the database; no cut-off is given here.

Legend:
Homo sapiens = organism: Homo sapiens; conditions: at 1 µM
U-937 [1] = test: Induction of DNA damage in p53 null human U937 cells assessed as decrease in CHK1 expression level by measuring ratio of CHK1 to beta-actin level at 2 uM after 24 hrs by Western blot analysis relative to control; format: functional
Procedure, shortened: (§1)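 U937 cells treated 24 h, alone or PL+SAHA. Whole-cell lysates (protease/phosphatase inhibitors) immunoblotted for γH2AX, CHK1, RAD51, Bim and XIAP. Band densitometry normalised to β-actin, then expressed as fold change relative to the untreated control.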

MV4-11 [2] = test: Antiproliferative activity against human MV4-11 cells after 72 hrs by MTT assay; format: functional, cell-based; conditions: MV4-11, 72 h
[3] = Antiproliferative activity against human CMS cells after 72 hrs by MTT assay; format: functional, cell-based
Procedure, shortened: (§2)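 AML cell lines grown in RPMI 1640 with 10% FBS (20% for MOLM-13), 2 mM L-glutamine and penicillin/streptomycin at 37 °C, 5% CO2. Ara-C-resistant HL-60 and CMK sublines came from stepwise cytarabine selection and were kept in 600 nM or 300 nM cytarabine respectively. Cells were treated 72 h. MTT 0.05 mg/mL, 3 h at 37 °C, DMSO solubilization, absorbance at 570 nm. IC50 given ± SEM.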

OCI-AML-3 = test: Antiproliferative activity against human OCI-AML3 cells after 72 hrs by MTT assay; format: functional, cell-based; conditions: OCI-AML-3, 72 h
MDA-MB-231 = test: Antiproliferative activity against human MDA-MB-231 cells after 24 hrs by MTT assay; format: functional, cell-based; conditions: MDA-MB-231, 24 h
HL-60 [4] = test: Antiproliferative activity against Ara-C resistant human HL60 cells after 72 hrs by MTT assay; format: functional, cell-based; conditions: HL-60, 72 h
CMK [5] = test: Antiproliferative activity against Ara-C resistant human CMK cells after 72 hrs by MTT assay; format: functional, cell-based
HL-60 [6] = test: Antiproliferative activity against human HL60 cells after 72 hrs by MTT assay; format: functional, cell-based; conditions: HL-60, 72 h
U-937 [7] = test: Antiproliferative activity against p53 null human U937 cells after 72 hrs by MTT assay; format: functional, cell-based; conditions: U-937, 72 h
MCF-10A = test: Cytotoxicity against human MCF10A cells assessed as decrease in cell viability at 0.5 to 5 uM after 24 hrs by MTT assay; format: cell-based
Procedure, shortened: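 MCF-10A (DMEM/F12, 5% horse serum, hydrocortisone, cholera toxin, insulin, EGF) and U937 (RPMI 1640, 10% FBS) were exposed to 0.5–5 μM, alone or PL+SAHA 1:1, for 24 h. MTT 0.05 mg/mL, 3 h at 37 °C, DMSO solubilization, A570. Viability given as mean ± SD of four to six independent experiments. DMSO <0.1% vehicle control.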

CMK [8] = test: Antiproliferative activity against human CMK cells after 72 hrs by MTT assay; format: functional, cell-based
[9] = Antiproliferative activity against human CMY cells after 72 hrs by MTT assay; format: functional, cell-based
U-937 [10] = test: Induction of DNA damage in p53 null human U937 cells assessed as increase in gammaH2AX expression level by measuring ratio of gammaH2AX to beta-actin level at 2 uM after 24 hrs by Western blot analysis relative to control; format: functional
Procedure, shortened: as §1

U-937 [11] = test: Induction of apoptosis in p53 null human U937 cells assessed as increase in Bim EL expression level by measuring ratio of Bim EL to beta-actin level at 2 uM after 24 hrs by Western blot analysis relative to control; format: functional
Procedure, shortened: as §1

U-937 [12] = test: Induction of DNA damage in p53 null human U937 cells at 2 uM after 20 hrs by SYBR gold staining based alkaline comet assay; format: functional, cell-based
Procedure, shortened: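 U937 cells treated 20 h with SAHA and PL alone or combined (16 h for hybrids). Alkaline single-cell gel electrophoresis, SYBR Gold staining, microscopy. Median % DNA in tail from 4 replicate gels ± s.e.m.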

U-937 [13] = test: Induction of apoptosis in p53 null human U937 cells assessed as decrease in XIAP expression level by measuring ratio of XIAP to beta-actin level at 2 uM after 24 hrs by Western blot analysis relative to control; format: functional
Procedure, shortened: as §1

MOLM-13 = test: Antiproliferative activity against human MOLM13 cells harboring wild type p53/FLT3-ITD mutant after 72 hrs by MTT assay; format: functional, cell-based; conditions: MOLM-13, 72 h
U-937 [14] = test: Induction of apoptosis in p53 null human U937 cells at 2 uM preincubated with NAC for 3 hrs followed by compound addition measured after 24 hrs by annexin V-FITC/PI staining based flow cytometry; format: functional, cell-based
Procedure, shortened: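 U937 cells preincubated 3 h with 3 mM NAC or vehicle and washed with PBS to remove excess NAC. Then drug alone or with SAHA for 24 h. Apoptosis scored as % Annexin V+ by Annexin V-FITC/PI flow cytometry; vehicle DMSO < 0.1% v/v.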

U-937 [15] = test: Effect on SAHA-induced apoptosis in p53 null human U937 cells assessed as increase in Bim EL expression level by measuring ratio of Bim EL to beta-actin level at 2 uM after 24 hrs by Western blot analysis relative to control; format: functional
Procedure, shortened: as §1

HL-60 [16] = test: Antiproliferative activity against human HL60 cells after 72 hrs in presence of SAHA by MTT assay; format: functional, cell-based; conditions: HL-60, 72 h
Procedure, shortened: as §2

MV4-11 [17] = test: Antiproliferative activity against human MV4-11 cells after 72 hrs in presence of SAHA by MTT assay; format: functional, cell-based; conditions: MV4-11, 72 h
U-937 [18] = test: Effect on SAHA-induced DNA damage in p53 null human U937 cells assessed as increase in gammaH2AX expression level by measuring ratio of gammaH2AX to beta-actin level at 2 uM after 24 hrs by Western blot analysis relative to control; format: functional
Procedure, shortened: as §1

IC50 (MV4-11 [2]) [nM] | IC50 (OCI-AML-3) [nM] | IC50 (HL-60 [4]) [nM] | IC50 (HL-60 [6]) [nM] | IC50 (U-937 [7]) [nM] | IC50 (MOLM-13) [nM] | SMILES | inhibition (Homo sapiens) | Ratio (U-937 [1]) | IC50 [3] [nM] | IC50 (CMK [5]) [nM] | Activity (MCF-10A) | IC50 (CMK [8]) [nM] | IC50 [9] [nM] | Ratio (U-937 [10]) | Ratio (U-937 [11]) | Activity (U-937 [12]) | Ratio (U-937 [13]) | Activity (U-937 [14]) | other results
230 | 615 | 692 | 357 | 498 | 454 | COc1cc(/C=C/C(=O)N2CCC=CC2=O)cc(OC)c1OCCCCCCC(=O)NO | Active | 0.7 | 385 | 215 | Non-Toxic | 256 | 185 | 4.5 | 1.8 | Active | 0.6 | inactive | IC50 (MDA-MB-231): 382 nM
1440 | 1870 | 2250 | 1780 | 2170 | 1840 | COc1cc(/C=C/C(=O)N2CCC=CC2=O)cc(OC)c1OC [PIPLARTINE] | inactive | 1 | 3100 | 1910 | Non-Toxic | 2820 | 1620 | 1 | 1 | inactive | 1 | inactive | Ratio (U-937 [15]): 1.8; IC50 (HL-60 [16]): 529 nM; IC50 (MV4-11 [17]): 289 nM; Ratio (U-937 [18]): 4.1
